HTR1E agonist: 5-HT1E receptor agonists, primary screen, cell-based, HTS. 5-hydroxytryptamine receptor 1E (Homo sapiens), P28566. CHO 5-HT1E Ga15 NFAT-bla reporter, FRET; 0% DMSO wells, 100% control agonist wells. activation, % at 6 µM. actives 0.69% (n = 65,000). AID 574, 2007;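 active = activation above a set limit, the screen-wide mean activation plus 3 SD, cut at about 8.5% in these data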
5HT1a ag: human 5-HT1a receptor agonists, primary screen, cell-based, CHO, Ga15 NFAT-bla reporter; 5-hydroxytryptamine receptor 1A (Homo sapiens), P08908; activation, % at 10 µM; CHO 5-HT1a Ga15 NFAT-bla reporter, FRET ratio; 0% basal, 100% maximal reference agonist; actives 0.56% (n = 65,000);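 active = activation above the screen-wide mean activation plus 3 SD, cut at about 19% in these data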
Target sequence (P08908 whole entry, looked up): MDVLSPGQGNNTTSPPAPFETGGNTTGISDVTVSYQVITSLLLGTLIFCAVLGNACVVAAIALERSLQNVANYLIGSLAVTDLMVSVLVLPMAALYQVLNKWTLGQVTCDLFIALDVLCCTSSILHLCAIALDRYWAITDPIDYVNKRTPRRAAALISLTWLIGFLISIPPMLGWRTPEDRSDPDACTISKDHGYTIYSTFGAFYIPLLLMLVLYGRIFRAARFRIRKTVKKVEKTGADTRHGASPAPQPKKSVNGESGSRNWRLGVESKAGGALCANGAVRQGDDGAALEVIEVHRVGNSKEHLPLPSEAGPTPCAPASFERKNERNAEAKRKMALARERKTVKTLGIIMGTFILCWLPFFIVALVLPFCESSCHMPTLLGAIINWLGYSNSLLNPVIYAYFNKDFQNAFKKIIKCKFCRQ
S1P3 agonist: human S1P3 receptor agonists, primary screen, cell-based, primary and confirmation, NFAT-BLA reporter | AID 373, 2006 | activation, % at 4.5 µM | S1P3 NFAT-BLA reporter cells, agonism, FRET ratio; relative to 1 µM S1P, basal subtracted | actives 0.1% (n = 60,000) | Sphingosine 1-phosphate receptor 3 (Homo sapiens), Q99500;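 active = activation above the screen-wide mean plus 3 SD, cut at about 4.5% in these data, passing the limit was not always enough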
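Assay system: CHO cells stably expressing human S1P3, Gα16 and NFAT-β-lactamase reporter. Timing: overnight plating, 4 h compound 37 °C, 2 h substrate RT. Signal: β-lactamase FRET emission ratio 460/535 nm. Measure: percent activation versus median 1 µM S1P response, basal-subtracted, per plate. Repeats: primary screen single test, confirmation screen in triplicate.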
S1P1 ag pot: S1P1 agonists and agonism potentiators, primary screen, cell-based, primary and confirmation screens, CRE-bla reporter | Sphingosine 1-phosphate receptor 1 (Homo sapiens), P21453 | S1P1 CRE-bla cells, forskolin, beta-lactamase FRET, potentiator mode; S1P1 agonist co-added at EC20, 2 nM; 100% = saturating reference agonist, 0% = basal | activation, % at 9.5 µM | actives 0.57% (n = 56,000) | AID 449, 2006;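 active = activation above a cutoff set at the mean activation of all tested compounds plus 3 SD, cut at about 54% in these data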;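 also: forskolin at 4 µM as EC80 and the EC20 agonist is SEW2871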
HTR1E antagonist: 5-HT1E receptor antagonists, primary screen, cell-based, HTS; actives 0.99% (n = 65,000); CHO 5-HT1E Ga15 NFAT-bla reporter, FRET, antagonist; AID 571, 2007; 5-hydroxytryptamine receptor 1E (Homo sapiens), P28566; inhibition, % at 6 µM;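 active = inhibition above a set limit, the mean inhibition across every tested compound plus 3 SD, cut at about 29% in these data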;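 also: signal is the 460 over 535 nm emission ratio of beta-lactamase substrate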
5HT1a antag: human 5-HT1a receptor antagonists, primary screen, cell-based, CHO, Ga15 NFAT-bla reporter; 5-hydroxytryptamine receptor 1A (Homo sapiens), P08908; CHO 5-HT1a Ga15 NFAT-bla reporter, antagonist mode; inhibition, % at 10 µM; actives 0.68% (n = 62,000); AID 612, 2007;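 active = inhibition above the mean of all tested compounds plus 3 SD, cut at about 43% in these data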;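 also: receptor stimulated by 5-CT agonist at 100 nM near EC80; beta-lactamase reporter measured by ratiometric fluorescence of a cleavable substrate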
Numbers stand for hits; n = inactive; x = no result shown. Hits are enriched below; roughly 3% of the tested compounds scored in any of these assays.

SMILES	HTR1E agonist	5HT1a ag	S1P3 agonist	S1P1 ag pot	HTR1E antagonist	5HT1a antag
c1ccc2c(c1)[nH]c1c(N3CCC4(CC3)OCCO4)ncnc12	n	n	n	n	n	x
c1cc(-c2nc3cc(Cc4ccc5oc(-c6ccncc6)nc5c4)ccc3o2)ccn1	18	n	n	n	n	n
COc1cc(C(=O)Oc2c(CN3CCOCC3)cc(Cl)c3cccnc23)cc(OC)c1OC	n	n	n	n	38	n
COc1ccc(NC(=O)C23CCC(C)(C(=O)C2)C3(C)C)cc1 (stereo unspecified)	n	n	n	n	n	n
CCOc1ccc(C2=Nn3c(nnc3-c3ccc(OC)cc3)SC2)cc1	n	n	n	n	39	n
Cc1ccc(-n2c(C)cc(C(=O)CSc3nnnn3C)c2C)cc1	n	n	n	87	n	n
COC(=O)C(Cc1ccccc1)NC(=O)CSc1nc(N)cc(=O)[nH]1 (stereo unspecified)	n	n	n	n	n	n
Cc1c(-c2ccccc2)nc(N)c(C#N)c1-c1ccco1	n	n	n	n	31	n
CCCCn1c(NC(C)CC)nc2c1c(=O)[nH]c(=O)n2C (stereo unspecified)	n	n	n	n	n	n
CCCc1nc2oc3c(NCCOCCO)ncnc3c2c2c1COC(C)(C)C2	n	n	n	n	30	n
COCCn1c(C)cc(C(=O)CSc2nc3ccccc3o2)c1C	n	n	n	66	n	n
Cc1ccc(C2C=C(c3ccc4c(c3)OCO4)Nc3ncnn32)cc1 (stereo unspecified)	n	n	n	n	n	n
COc1c(C)cccc1C(=O)Nc1cc(-c2nn3c(C)nnc3s2)ccc1C	n	n	n	n	n	n
COc1ccc(CN2CCN(c3ccccn3)CC2)c(OC)c1	11	n	n	n	n	n
O=C(c1ccco1)N(CCCN1CCOCC1)c1nc(-c2ccc(Cl)cc2)cs1	n	n	n	n	n	48
CCN1CCN(c2ncc(C(=O)Nc3cc(Cl)ccc3OC)c3ccccc23)CC1	40	n	n	n	n	n
COc1ccc2[nH]c3c(c2c1)CN(C)CC3	n	102	n	n	29	n
O=C(c1ccco1)N(CCCN1CCOCC1)c1nc(-c2ccc(F)cc2)cs1	n	n	n	n	n	n
CCOC(=O)CNC(=O)Cn1cnc2sc(C)c(S(=O)(=O)N3CCC(C)CC3)c2c1=O	n	60	x	x	n	n
CCOC(=O)C1CCCN(C(=O)CNC(=O)Cn2ccc3ccccc3c2=O)C1 (stereo unspecified)	n	n	x	x	n	n
COc1ccc2oc(=O)c(C(=O)N3CCN(C45CC6CC(CC(C6)C4)C5)CC3)cc2c1	n	n	n	n	n	n
CCOC(=O)Nc1ccc2c(c1)N(C(=O)CCN1CCOCC1)c1ccccc1S2	n	n	n	n	n	n
c1ccc2c(c1)CCN(c1ncnc3c1[nH]c1ccccc13)C2	n	n	n	113	46	x
Cc1cccn2c(=O)c3cc(C(=O)NCCCN4CCCC4=O)n(C)c3nc12	n	n	n	n	n	n
CCS(=O)(=O)N1Cc2ccccc2CC1C(=O)N1CCN(c2cccc(C)c2C)CC1 (stereo unspecified)	n	n	n	n	n	n
COc1ccccc1NS(=O)(=O)c1cc(Cl)ccc1OC	n	n	n	n	n	n
Cc1nc2cc(F)ccc2n1C1CCN(S(=O)(=O)c2ccccc2)CC1	n	n	n	n	n	n
Oc1c(CN2CCN(c3ccccn3)CC2)cc(Cl)c2cccnc12	n	n	n	n	54	54
c1cncc(-c2nnc(C3CCCCC3)o2)c1	n	n	n	n	n	n
CC(C)COC(=O)NCCCOC(=O)Nc1ccccc1	n	224	n	n	n	n

Screening data as filed in PubChem.
